In one experiment the target is T1, Cholecystokinin receptor (Rattus norvegicus, UniProt P30551+P30553).
T1 sequence (P30551 whole entry): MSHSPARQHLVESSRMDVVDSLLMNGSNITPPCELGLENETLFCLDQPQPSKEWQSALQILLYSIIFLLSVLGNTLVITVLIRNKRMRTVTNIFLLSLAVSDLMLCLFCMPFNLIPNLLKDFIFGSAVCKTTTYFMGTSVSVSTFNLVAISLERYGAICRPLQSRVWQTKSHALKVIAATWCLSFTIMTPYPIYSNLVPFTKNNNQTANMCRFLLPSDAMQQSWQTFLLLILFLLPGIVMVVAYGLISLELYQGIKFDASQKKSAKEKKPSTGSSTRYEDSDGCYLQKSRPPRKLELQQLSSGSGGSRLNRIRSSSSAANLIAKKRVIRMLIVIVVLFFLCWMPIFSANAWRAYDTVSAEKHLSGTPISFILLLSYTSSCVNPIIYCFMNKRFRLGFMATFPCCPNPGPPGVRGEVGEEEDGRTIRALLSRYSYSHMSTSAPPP
T1 sequence (P30553 whole entry): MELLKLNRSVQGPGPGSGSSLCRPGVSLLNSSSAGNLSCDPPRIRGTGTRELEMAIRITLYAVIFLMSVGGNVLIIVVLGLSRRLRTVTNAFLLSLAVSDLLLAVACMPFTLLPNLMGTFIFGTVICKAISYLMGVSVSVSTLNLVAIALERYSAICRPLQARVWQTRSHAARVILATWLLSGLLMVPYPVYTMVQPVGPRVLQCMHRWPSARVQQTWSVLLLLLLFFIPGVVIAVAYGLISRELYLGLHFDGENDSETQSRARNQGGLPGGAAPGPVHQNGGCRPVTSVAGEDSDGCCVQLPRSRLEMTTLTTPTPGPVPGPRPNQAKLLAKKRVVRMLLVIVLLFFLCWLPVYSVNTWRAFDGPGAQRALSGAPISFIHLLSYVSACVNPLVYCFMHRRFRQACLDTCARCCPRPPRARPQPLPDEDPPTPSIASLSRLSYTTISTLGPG
Description: Binding affinity towards cholecystokinin receptor by the displacement of [125I]CCK-33 in rat pancreatic tissue. In a few lines:
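Radioligand displacement assays: [125I]CCK-33 binding to rat pancreas or guinea pig cerebral cortex tissue, and [125I]gastrin binding to guinea pig gastric glands, each run by earlier-described methods. Reported values are means of triplicate determinations.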
(In general: Loss of bound radioactivity is the signal in a displacement assay; it reports binding, not function.)

Another experiment is filed under the species Cavia porcellus. Description: Inhibition of binding of [125I]gastrin to guinea pig gastric glands. The conditions noted are these: Stomach.

As to `Fc1ccccc1C1=N[C@H](Cc2c[nH]c3ccccc23)C(Nc2ccccc2)=Nc2ccccc21`, the IC50 (in general, the concentration that inhibits the measured activity by half) at Cholecystokinin receptor turned out to be 34 µM. As to `N#CNC1=Nc2ccccc2C(c2ccccc2F)=N[C@@H]1Cc1c[nH]c2ccccc12`, the IC50 at Cholecystokinin receptor amounted to 2 µM.

In the case of `O=C(O)CNC1=Nc2ccccc2C(c2ccccc2F)=N[C@@H]1Cc1c[nH]c2ccccc12`, the results for the IC50 on Cholecystokinin receptor and in the experiment filed under Cavia porcellus were 3.6 µM and 2.5 µM, respectively. As for `CNC1=Nc2ccccc2C(c2ccccc2NC)=N[C@@H]1Cc1c[nH]c2ccccc12`, the IC50 at Cholecystokinin receptor and in the experiment filed under Cavia porcellus was 100 µM each time. For `CNC1=Nc2ccccc2C(c2ccccc2F)=N[C@@H]1Cc1c[nH]c2ccccc12`, the IC50 at Cholecystokinin receptor is 4.4 µM; in the experiment listed under Cavia porcellus, 67 µM. For the compound `CCCNC1=Nc2ccccc2C(c2ccccc2F)=N[C@@H]1Cc1c[nH]c2ccccc12`, the IC50 on Cholecystokinin receptor was 2.7 µM; in the experiment listed under Cavia porcellus it was 100 µM.

In the case of `CCOC(=O)CNC1=Nc2ccccc2C(c2ccccc2F)=N[C@@H]1Cc1c[nH]c2ccccc12`, the values for the IC50 on Cholecystokinin receptor and in the experiment listed under Cavia porcellus were 23 µM and 100 µM, respectively.

In the case of `NC1=Nc2ccccc2C(c2ccccc2F)=N[C@@H]1Cc1c[nH]c2ccccc12`, the IC50 on Cholecystokinin receptor turned out to be 1.7 µM; in the experiment filed under Cavia porcellus it was 100 µM. As for `CNC1=Nc2ccc(Cl)cc2C(c2ccccc2)=[N+]([O-])C1` [CHLORDIAZEPOXIDE], the IC50 on Cholecystokinin receptor and in the experiment listed under Cavia porcellus was 100 µM in each case.

(Values after ChEMBL document CHEMBL1123957, “Cholecystokinin antagonists. Synthesis and biological evaluation of 3-substituted 1,4-benzodiazepin-2-amines” (J Med Chem, 1988).)
